# Tests used:
# Monkey [1] = experiment: Maximum fall in mean arterial blood pressure expressed in mmHg following a 3 mg/kg intravenous dose in monkeys
# Cathepsin D [2] = molecular target: T1, Cathepsin D (Bos taurus, UniProt P80209); experiment: Inhibitory concentration on Bovine Cathepsin D
# T1 sequence (P80209 whole entry): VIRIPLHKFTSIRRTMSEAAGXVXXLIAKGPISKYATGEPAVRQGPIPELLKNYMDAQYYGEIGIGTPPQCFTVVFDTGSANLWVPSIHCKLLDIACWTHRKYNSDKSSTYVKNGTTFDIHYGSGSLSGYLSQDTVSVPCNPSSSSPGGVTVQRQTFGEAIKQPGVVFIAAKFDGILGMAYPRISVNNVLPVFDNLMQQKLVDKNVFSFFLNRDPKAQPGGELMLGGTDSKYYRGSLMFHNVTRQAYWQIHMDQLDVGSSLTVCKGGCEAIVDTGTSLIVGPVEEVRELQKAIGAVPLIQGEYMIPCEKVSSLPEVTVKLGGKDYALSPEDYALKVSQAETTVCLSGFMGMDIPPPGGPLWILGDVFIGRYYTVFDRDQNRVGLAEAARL
# In short: (§1)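 Bovine cathepsin D hydrolysing twice-crystallised bovine hemoglobin at pH 3.2 and 37 °C, run in duplicate. Net absorbance at 280 nm was read in acid-precipitated supernatants and compared with uninhibited controls. IC50 came from nonlinear regression over six inhibitor concentrations.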
# Cathepsin D [3] = molecular target: T1, Cathepsin D; experiment: Inhibition of Bovine Cathepsin D.
# In short: as §1
# [4] = molecular target: Renin (Macaca fascicularis); experiment: Inhibition of monkey plasma renin
# Monkey [5] = experiment: Maximum fall in mean arterial blood pressure expressed in mmHg following a 30 mg/kg dose in monkeys.; format: functional, Cercopithecidae
# In short: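 Conscious monkeys were dosed orally by gavage at 30 mg/kg in water/dimethylacetamide/Tween 80 (62.5:7.5:30), 2 mL/kg. Two models were used: high-renin normotensive (sodium restriction plus furosemide) or renal hypertensive (renal artery clipping). Mean arterial pressure was followed for 3 h, and the maximum fall in mmHg was recorded. N is given per compound.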
# Renin = molecular target: T2, Renin (Homo sapiens, UniProt P00797); experiment: Inhibitory concentration against human renin
# T2 sequence (P00797 whole entry): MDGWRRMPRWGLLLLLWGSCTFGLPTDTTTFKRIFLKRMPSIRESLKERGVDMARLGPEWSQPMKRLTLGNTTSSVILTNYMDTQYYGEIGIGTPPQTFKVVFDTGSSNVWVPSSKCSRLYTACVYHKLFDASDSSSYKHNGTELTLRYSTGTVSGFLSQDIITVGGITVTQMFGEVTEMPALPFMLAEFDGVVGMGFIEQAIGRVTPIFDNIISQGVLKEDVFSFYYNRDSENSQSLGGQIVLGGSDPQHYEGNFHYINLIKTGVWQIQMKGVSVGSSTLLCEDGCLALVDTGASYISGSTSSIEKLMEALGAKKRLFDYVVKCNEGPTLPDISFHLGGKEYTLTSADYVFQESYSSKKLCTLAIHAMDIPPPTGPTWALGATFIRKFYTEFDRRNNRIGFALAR
# [6] = molecular target: Chymotrypsinogen A (Bos taurus) (UniProt P00766); experiment: % degradation to Chymotrypsinogen proteolysis at 30 mins.
# In short: (§2)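 Bovine chymotrypsin in buffered solution at pH 6.9, following a previously established method. Test compound was incubated with the enzyme, and the percent of compound degraded was read at 15 or 30 min.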
# [7] = molecular target: Chymotrypsinogen A (Bos taurus) (UniProt P00766); experiment: % degradation to Chymotrypsinogen proteolysis at 15 mins.
# In short: as §2
SMILES,IC50 (Cathepsin D [2]) [µM],IC50 (Cathepsin D [3]) [µM],IC50 [4] [µM],Blood pressure (Monkey [5]) [mmHg],other results
COC(=O)C(NC(=O)[C@H](Cc1ccccc1)NS(=O)(=O)N1CCOCC1)C(=O)N[C@@H](CC1CCCCC1)[C@@H](O)CC(=O)NCCN1CCOCC1 (stereo partly drawn),> 1,–,–,–,Blood pressure (Monkey [1]): 16 mmHg
COC(=O)CCC(NC(=O)[C@H](Cc1ccccc1)NS(=O)(=O)N1CCOCC1)C(=O)N[C@@H](CC1CCCCC1)[C@@H](O)[C@H](O)CC(C)C (stereo partly drawn),–,0.03,0.0014,12,–
CSC[C@H](NC(=O)[C@H](Cc1ccccc1)NC(=O)N1CCOCC1)C(=O)N[C@@H](CC1CCCCC1)[C@@H](O)C(=O)OC(C)C,0.024,–,–,9,–
CC(C)C[C@@H](O)[C@H](O)[C@H](CC1CCCCC1)NC(=O)C(NC(=O)[C@H](Cc1ccccc1)NS(=O)(=O)N1CCOCC1)C(=O)O (stereo partly drawn),–,0.31,0.027,–,–
COC(=O)C(NC(=O)[C@H](Cc1ccccc1)NS(=O)(=O)N1CCOCC1)C(=O)N[C@@H](CC(C)C)[C@@H](O)CC(=O)NCCN1CCOCC1 (stereo partly drawn),> 1,–,–,–,IC50 (Renin): 0.13 µM
COC(=O)C(NC(=O)[C@H](Cc1ccccc1)NS(=O)(=O)N1CCOCC1)C(=O)N[C@@H](CC1CCCCC1)[C@@H](O)[C@H](O)CC(C)C (stereo in doubt; 4A),–,0.046,–,–,Blood pressure (Monkey [5]; 30 mg/kg): 18 mmHg
COC(=O)C(NC(=O)[C@H](Cc1ccccc1)NS(=O)(=O)N1CCOCC1)C(=O)N[C@@H](CC1CCCCC1)C(=O)C(F)(F)C(=O)NCCN1CCOCC1 (stereo partly drawn),0.515,–,–,16,–
CCCCNC(=O)[C@@H](C[C@H](O)[C@H](CC1CCCCC1)NC(=O)[C@H](Cc1c[nH]cn1)NC(=O)[C@H](Cc1ccccc1)CS(=O)(=O)C(C)(C)C)C(C)C,1.3,–,–,16,–
COC(=O)C(NC(=O)[C@H](Cc1ccccc1)NS(=O)(=O)N1CCOCC1)C(=O)N[C@@H](CC1CCCCC1)[C@@H](O)[C@H](O)CC(C)C (stereo in doubt; 4) [listing 2 of 2 here],–,–,–,–,Degradation [6]: 100%; Degradation [7]: 89%

# Second part, led by results:
IC50 (Cathepsin D [2]) [µM],IC50 (Cathepsin D [3]) [µM],IC50 [4] [µM],SMILES,Blood pressure (Monkey [5]) [mmHg],other results
–,> 1,–,COc1ccc(C[C@H](NC(=O)CC(C)(C)N)C(=O)N[C@@H](Cc2c[nH]cn2)C(=O)N[C@@H](CC2CCCCC2)[C@@H](O)[C@@H](O)CC(C)C)cc1,8,–
–,0.1,0.015,CCCCCCOC(=O)C(NC(=O)[C@H](Cc1ccccc1)NS(=O)(=O)N1CCOCC1)C(=O)N[C@@H](CC1CCCCC1)[C@@H](O)[C@H](O)CC(C)C (stereo partly drawn),–,Degradation [6]: 15%
–,0.043,0.00068,CC(C)C[C@@H](O)[C@H](O)[C@H](CC1CCCCC1)NC(=O)C(NC(=O)[C@H](Cc1ccccc1)NS(=O)(=O)N1CCOCC1)C(=O)OC(C)C (stereo partly drawn),16,Degradation [6]: 70%
–,0.036,–,COC(=O)C(NC(=O)[C@H](Cc1ccccc1)NS(=O)(=O)N1CCOCC1)C(=O)N[C@@H](CC1CCCCC1)[C@@H](O)[C@H](O)CC(C)C (stereo in doubt; 4) [listing 1 of 2 here],–,Blood pressure (Monkey [5]; 30 mg/kg): 22 mmHg
–,0.027,0.00018,COC(=O)CC(NC(=O)[C@H](Cc1ccccc1)NS(=O)(=O)N1CCOCC1)C(=O)N[C@@H](CC1CCCCC1)[C@@H](O)[C@H](O)CC(C)C (stereo partly drawn),3,–
–,0.077,–,COC(=O)C(NC(=O)[C@H](Cc1ccccc1)NS(=O)(=O)N1CCOCC1)C(=O)N[C@@H](CC1CCCCC1)[C@@H](O)[C@H](O)CC(C)C (stereo in doubt; 4B),–,Blood pressure (Monkey [5]; 30 mg/kg): 14 mmHg
–,> 0.1,0.00095,C=CCOC(=O)C(NC(=O)[C@H](Cc1ccccc1)NS(=O)(=O)N1CCOCC1)C(=O)N[C@@H](CC1CCCCC1)[C@@H](O)[C@H](O)CC(C)C (stereo partly drawn),–,Degradation [6]: 65%

# From ChEMBL document CHEMBL1125270, “Renin inhibitors containing esters at the P2-position. Oral activity in a derivative of methyl aminomalonate” (J Med Chem, 1991)
